UBC9 SUMO inh – blocks human SUMOylation mediated by UBC9; hit rate 0.36% among 290,000; HTRF SUMOylation assay, SAE1/SAE2 + UBC9, in vitro; inhibition, % at 35 µM; P63279; AID 2006; in the data active = inhibition above about 50%, passing the limit was not always enough
Target sequence (P63279 whole entry, looked up): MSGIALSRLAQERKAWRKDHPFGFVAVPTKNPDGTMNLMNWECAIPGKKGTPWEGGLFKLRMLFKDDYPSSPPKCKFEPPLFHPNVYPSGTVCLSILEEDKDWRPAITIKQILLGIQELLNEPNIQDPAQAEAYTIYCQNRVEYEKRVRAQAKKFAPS
HCV NS3 hel inh – HCV NS3 helicase inhibition; hit rate 0.56% among 290,000; NS3 helicase DNA unwinding, Cy5 molecular beacon fluorescence; inhibition, % at 10.9 µM;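 active = inhibition above the mean of all tested compounds plus 3 SD, set per campaign, cut at about 35% in these data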
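Compound dosing – single dose, 10.9 µM nominal final, DMSO 0.8% final · System – NS3 helicase fragment of HCV · Buffer or medium – MOPS pH 6.5, MgCl2, DTT, Tween20, BSA · Signal – Cy5 beacon fluorescence read at start and 1 h · Also added – annealed dual-labelled DNA beacon duplex, ATP-started · Schedule – 1 h at 25 °C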
ZTA counter – blocks Epstein-Barr virus ZTA, an EBNA-1 counter-screen; ZTA-DNA binding, fluorescence polarization; inhibition, % at 11 µM; hit rate 0.15% among 320,000; AID 2234; in the data active = inhibition above about 33%
Target sequence (P03206 whole entry, looked up): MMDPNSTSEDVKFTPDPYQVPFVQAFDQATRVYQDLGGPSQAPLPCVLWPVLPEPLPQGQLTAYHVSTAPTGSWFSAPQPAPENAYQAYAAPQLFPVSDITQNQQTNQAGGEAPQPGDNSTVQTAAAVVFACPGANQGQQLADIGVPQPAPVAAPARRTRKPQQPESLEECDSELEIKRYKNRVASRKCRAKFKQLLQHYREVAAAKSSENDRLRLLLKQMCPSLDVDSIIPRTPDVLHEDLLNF
EBNA-1 inhibitor – blocks EBNA-1 binding to DNA. EBNA-1 DNA binding, fluorescence polarization. inhibition, % at 14.8 µM. hit rate 0.34% among 300,000. AID 1950; in the data active = inhibition above about 28%
HCV core dimer – HCV core protein dimerization inhibition; TR-FRET GST/Flag-core106 dimerization, 1536-well; inhibition, % at 5 µM; hit rate 0.33% among 300,000;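 active = inhibition above the mean of all tested compounds plus 3 SD, set per screening campaign, cut at about 45% in these data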
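System – GST-tagged and Flag-tagged HCV core protein residues 1-106 · Repeats – one well for each compound · Technique – TR-FRET 671 and 617 nm emission · Doses – one concentration, 5 µM, in 0.5% DMSO · Times – 4 h, 22.5 °C incubation · Also added – Eu donor and XL665 acceptor anti-tag antibodies · Measure – percent inhibition of core106 dimerization signal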
NS3 helicase cf – confirmation of Hepatitis C virus NS3 helicase inhibitors. NS3 helicase DNA unwinding, Cy5 molecular beacon fluorescence. inhibition, % at 10.9 µM. shares compounds with HCV NS3 hel inh. hit rate 31% among 1,600;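 active = inhibition above the mean of all tested compounds plus 3 SD, cutoff set per campaign, cut at about 36% in these data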
DNA FID counter – intercalator displacement, NS3 helicase counter-screen. shares compounds with HCV NS3 hel inh. DNA fluorescent intercalator displacement, fluorescence. inhibition, % at 7.9 µM. hit rate 4% among 1,600. AID 1945; in the data active = inhibition above about 37%;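 note: higher means more displacement of ethidium bromide from the DNA hairpin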
A number is an active result. An excerpt weighted towards active compounds, which were near 1.4% of everything screened.

COCCn1c(SC2CCCCC2=O)nnc1-c1ccncc1 (stereo not drawn) was read as UBC9 SUMO inh inactive, HCV NS3 hel inh inactive, ZTA counter inactive, EBNA-1 inhibitor inactive and HCV core dimer inactive.
Screening COc1cccc(CNC(=O)c2ccccc2NC(=O)C2=C(C)OCCS2)c1OC returned UBC9 SUMO inh inactive, HCV NS3 hel inh inactive, ZTA counter inactive, EBNA-1 inhibitor inactive and HCV core dimer inactive.
Screening CCOc1ccc(-n2nc3cc(C)c(N)cc3n2)cc1 returned UBC9 SUMO inh inactive, HCV NS3 hel inh 63.3, ZTA counter inactive, EBNA-1 inhibitor inactive, HCV core dimer inactive, NS3 helicase cf inactive and DNA FID counter inactive.
Screening O=C1NC(=O)/C(=C\c2ccccc2Oc2ccc(F)c(F)c2)S1 returned UBC9 SUMO inh inactive, HCV NS3 hel inh 55, ZTA counter inactive, EBNA-1 inhibitor inactive, HCV core dimer inactive, NS3 helicase cf inactive and DNA FID counter inactive.
Screening Cn1cccc1Cc1nnc(SCC(=O)NCc2ccco2)n1-c1ccc(F)cc1 returned UBC9 SUMO inh inactive, HCV NS3 hel inh 39, ZTA counter inactive, EBNA-1 inhibitor inactive, HCV core dimer inactive, NS3 helicase cf inactive and DNA FID counter inactive.
Screening CC(C(=O)O)N1C(=O)C2C3CC(C2C1=O)C1C(c2ccccc2)c2sc(=O)[nH]c2SC31 (stereo not drawn) returned UBC9 SUMO inh inactive, HCV NS3 hel inh 74.6, ZTA counter inactive, EBNA-1 inhibitor inactive, HCV core dimer inactive, NS3 helicase cf inactive and DNA FID counter inactive.
For Cc1ccc(-c2ccc(/C=N\NC(=O)c3cc4c(ccc5ccccc54)o3)o2)cc1[N+](=O)[O-] the results were UBC9 SUMO inh inactive, HCV NS3 hel inh inactive, ZTA counter inactive, EBNA-1 inhibitor inactive and HCV core dimer inactive.
`CCc1cc(=O)oc2cc(C)c(CN3CCCCC3)c(O)c12` gave UBC9 SUMO inh inactive, HCV NS3 hel inh 36.4, ZTA counter inactive, EBNA-1 inhibitor inactive, HCV core dimer inactive, NS3 helicase cf inactive and DNA FID counter inactive.
`O=C(N1CCN(Cc2ccc3c(c2)OCO3)CC1)C(Cl)(Cl)Cl` gave UBC9 SUMO inh inactive, HCV NS3 hel inh inactive, ZTA counter inactive, EBNA-1 inhibitor inactive and HCV core dimer inactive.
Screening O=C(Nc1ccc(-c2nc3ccccc3o2)cc1)c1ccc2c(c1)OCO2 returned UBC9 SUMO inh inactive, HCV NS3 hel inh inactive, ZTA counter inactive, EBNA-1 inhibitor inactive and HCV core dimer inactive.
`O=C(c1ccccc1)N1CCN(C(=O)c2nn3c(C(F)(F)F)cc(-c4ccco4)nc3c2Br)CC1` gave UBC9 SUMO inh inactive, HCV NS3 hel inh 47, ZTA counter inactive, EBNA-1 inhibitor inactive, HCV core dimer 68, NS3 helicase cf inactive and DNA FID counter inactive.
For O=C(O)CCc1ccc(-c2cccs2)n1Cc1ccco1 the results were UBC9 SUMO inh inactive, HCV NS3 hel inh 41, ZTA counter inactive, EBNA-1 inhibitor inactive, HCV core dimer inactive, NS3 helicase cf inactive and DNA FID counter inactive.
`Cc1ccc(S(=O)(=O)N2CCN(C(=O)CC(C)n3nc(C)c(Cl)c3C)CC2)cc1C` (stereo not drawn) gave UBC9 SUMO inh inactive, HCV NS3 hel inh inactive, ZTA counter inactive, EBNA-1 inhibitor inactive and HCV core dimer inactive.
Screening CCOC(=O)C1=C(N)n2c(s/c(=C/c3ccco3)c2=O)=C(C(=O)OC)C1c1ccco1 (stereo not drawn) returned UBC9 SUMO inh inactive, HCV NS3 hel inh 41, ZTA counter inactive, EBNA-1 inhibitor inactive, HCV core dimer inactive, NS3 helicase cf inactive and DNA FID counter inactive.
Screening O=C(c1ccco1)[C@@H]1[C@@H]2C(=O)N(c3ccc(F)cc3)C(=O)[C@@H]2[C@H]2C=Cc3ccccc3N21 returned UBC9 SUMO inh inactive, HCV NS3 hel inh inactive, ZTA counter inactive, EBNA-1 inhibitor inactive and HCV core dimer inactive.
Screening Cc1ccc(N2CC(C(=O)Nc3ccc(N4CCOCC4)cc3)CC2=O)cc1C (stereo not drawn) returned UBC9 SUMO inh inactive, HCV NS3 hel inh 39, ZTA counter inactive, EBNA-1 inhibitor inactive, HCV core dimer inactive, NS3 helicase cf inactive and DNA FID counter inactive.
CCOc1ccccc1/C=N/NC(=O)c1cccc(S(=O)(=O)N(CC)CC)c1 was read as UBC9 SUMO inh inactive, HCV NS3 hel inh inactive, ZTA counter inactive, EBNA-1 inhibitor inactive and HCV core dimer inactive.
`CCOc1ccc(NC(=O)CN(C)C(=O)c2cccnc2Sc2ccc(C)c(C)c2)cc1OCC` gave UBC9 SUMO inh inactive, HCV NS3 hel inh inactive, ZTA counter inactive, EBNA-1 inhibitor inactive and HCV core dimer inactive.
For S=c1[nH]nc(C2(c3ccccc3)CCCC2)o1 the results were UBC9 SUMO inh inactive, HCV NS3 hel inh inactive, ZTA counter inactive, EBNA-1 inhibitor inactive and HCV core dimer inactive.
`O=C(O)Cn1c2c(c3ccccc31)CSc1ccc(Cl)cc1-2` gave UBC9 SUMO inh inactive, HCV NS3 hel inh 37, ZTA counter inactive, EBNA-1 inhibitor inactive, HCV core dimer inactive, NS3 helicase cf 84 and DNA FID counter inactive.
Cc1nn(Cc2ccc(Cl)cc2)c(C)c1NC(=O)c1noc2c1CCc1ccccc1-2 was read as UBC9 SUMO inh inactive, HCV NS3 hel inh 57.3, ZTA counter inactive, EBNA-1 inhibitor inactive, HCV core dimer inactive, NS3 helicase cf inactive and DNA FID counter inactive.
`CCCCCN(C(=O)CCC(=O)OCc1cc(C)ccc1C)c1c(N)n(CCCC)c(=O)[nH]c1=O` gave ZTA counter inactive, EBNA-1 inhibitor inactive and HCV core dimer inactive.
Screening COc1cc(OC)c(C(=O)OCC(=O)Nc2c(C)n(C)n(-c3ccccc3)c2=O)cc1OC returned ZTA counter inactive.
Screening Cc1ccc(NC(=O)c2ccc(N/N=C/c3cccc(O)c3)c([N+](=O)[O-])c2)cc1 returned UBC9 SUMO inh inactive, HCV NS3 hel inh inactive, ZTA counter inactive, EBNA-1 inhibitor inactive and HCV core dimer inactive.
For Cc1[nH]n(-c2ccccc2)c(=O)c1C(C[N+](=O)[O-])c1ccccc1Cl (stereo not drawn) the results were UBC9 SUMO inh inactive, HCV NS3 hel inh inactive, ZTA counter inactive, EBNA-1 inhibitor inactive and HCV core dimer inactive.
For CC(C)(C)CN1CCN(Cc2cccnc2)CC1CCO (stereo not drawn) the results were UBC9 SUMO inh inactive, HCV NS3 hel inh inactive, ZTA counter inactive, EBNA-1 inhibitor inactive and HCV core dimer inactive.
Screening COc1ccc(C2=NN(C(=O)CCC(=O)O)C(c3ccccc3)C2)cc1 (stereo not drawn) returned UBC9 SUMO inh inactive and HCV NS3 hel inh inactive.
For CN(C)c1ccc(/C=C(\C#N)C(=O)OCC(=O)N(C)C2CCS(=O)(=O)C2)cc1 (stereo not drawn) the results were ZTA counter inactive.
O=C(NCCc1nnc2ccc(NCCCN3CCOCC3)nn12)c1ccccc1F was read as UBC9 SUMO inh inactive, HCV NS3 hel inh inactive, ZTA counter inactive, EBNA-1 inhibitor inactive and HCV core dimer inactive.
`O=C1OC(c2cccs2)=N/C1=C\c1ccc(-c2ccccc2Cl)o1` gave UBC9 SUMO inh inactive, HCV NS3 hel inh 70.9, NS3 helicase cf 47.8 and DNA FID counter inactive.

Bioassay records as filed in PubChem BioAssay.
